Active and inactive are the calls of the source. No cut-off for these calls is given here.
Tests used:
[1] = molecular target: Protein-tyrosine kinase 6 (Homo sapiens, UniProt Q13882); test: Inhibition of BRK (unknown origin) in presence of [gamma-33P]ATP
[2] = molecular target: Serine/threonine-protein kinase Chk1 (Homo sapiens, UniProt O14757); test: Inhibition of CHK1 (unknown origin) in presence of [gamma-33P]ATP
[3] = molecular target: Tyrosine-protein kinase JAK3 (Homo sapiens, UniProt P52333); test: Inhibition of JAK3 (unknown origin) in presence of [gamma-33P]ATP
Tyrosine-protein kinase JAK3, sequence (P52333 whole entry): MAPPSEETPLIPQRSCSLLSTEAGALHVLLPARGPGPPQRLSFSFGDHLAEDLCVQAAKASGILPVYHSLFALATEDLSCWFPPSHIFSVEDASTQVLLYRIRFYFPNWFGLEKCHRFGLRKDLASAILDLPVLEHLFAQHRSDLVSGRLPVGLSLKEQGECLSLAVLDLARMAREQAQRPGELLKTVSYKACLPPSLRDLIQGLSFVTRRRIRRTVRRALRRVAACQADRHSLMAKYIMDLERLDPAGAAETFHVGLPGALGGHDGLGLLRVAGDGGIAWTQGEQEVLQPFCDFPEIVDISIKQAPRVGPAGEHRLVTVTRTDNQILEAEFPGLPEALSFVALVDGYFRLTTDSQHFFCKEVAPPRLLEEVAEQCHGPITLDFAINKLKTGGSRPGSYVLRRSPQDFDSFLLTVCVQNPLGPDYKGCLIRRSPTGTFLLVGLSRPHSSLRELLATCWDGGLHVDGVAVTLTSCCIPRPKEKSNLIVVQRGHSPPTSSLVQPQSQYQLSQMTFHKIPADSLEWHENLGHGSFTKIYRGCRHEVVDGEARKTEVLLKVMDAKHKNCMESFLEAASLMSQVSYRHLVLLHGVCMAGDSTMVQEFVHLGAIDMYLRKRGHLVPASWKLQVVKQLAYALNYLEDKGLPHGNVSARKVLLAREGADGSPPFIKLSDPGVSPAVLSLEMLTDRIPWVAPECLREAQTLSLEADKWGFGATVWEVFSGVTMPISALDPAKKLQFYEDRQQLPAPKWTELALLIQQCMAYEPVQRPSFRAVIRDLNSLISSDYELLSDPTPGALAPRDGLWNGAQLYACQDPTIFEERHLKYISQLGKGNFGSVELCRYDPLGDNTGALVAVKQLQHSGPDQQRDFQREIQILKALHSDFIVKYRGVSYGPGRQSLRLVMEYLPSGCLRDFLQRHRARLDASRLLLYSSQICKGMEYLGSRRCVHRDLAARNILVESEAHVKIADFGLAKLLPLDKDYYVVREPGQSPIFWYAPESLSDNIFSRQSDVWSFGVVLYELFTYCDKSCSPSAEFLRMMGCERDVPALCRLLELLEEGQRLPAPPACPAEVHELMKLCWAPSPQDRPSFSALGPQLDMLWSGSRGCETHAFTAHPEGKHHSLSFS

[4] = molecular target: Serine/threonine-protein kinase Nek6 (Homo sapiens, UniProt Q9HC98); test: Inhibition of NEK6 (unknown origin) in presence of [gamma-33P]ATP
Serine/threonine-protein kinase Nek6, sequence (Q9HC98 whole entry): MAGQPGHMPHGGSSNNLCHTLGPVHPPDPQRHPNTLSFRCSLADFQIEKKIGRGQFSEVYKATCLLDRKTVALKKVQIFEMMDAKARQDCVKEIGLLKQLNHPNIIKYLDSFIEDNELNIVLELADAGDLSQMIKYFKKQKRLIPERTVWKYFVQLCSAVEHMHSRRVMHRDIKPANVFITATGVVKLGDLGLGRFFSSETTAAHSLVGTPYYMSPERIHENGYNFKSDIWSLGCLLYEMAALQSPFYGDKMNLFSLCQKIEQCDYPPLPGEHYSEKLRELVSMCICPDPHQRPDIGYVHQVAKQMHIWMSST

[5] = Inhibition of PDGFR (unknown origin) in presence of [gamma-33P]ATP; design: species or system Homo sapiens
[6] = molecular target: High affinity nerve growth factor receptor (Homo sapiens, UniProt P04629); test: Inhibition of TRKA (unknown origin) in presence of [gamma-33P]ATP
[7] = molecular target: Rho-associated protein kinase 2 (Homo sapiens) (UniProt O75116); test: Inhibition of N-terminal His6-tagged recombinant human ROCK-II (11 to 552 residues) expressed in baculovirus infected Sf21 cells assessed as residual activity at 0.1 uM relative to control
Rho-associated protein kinase 2 (Homo sapiens), sequence (O75116 whole entry, looked up, the tested form may be a part): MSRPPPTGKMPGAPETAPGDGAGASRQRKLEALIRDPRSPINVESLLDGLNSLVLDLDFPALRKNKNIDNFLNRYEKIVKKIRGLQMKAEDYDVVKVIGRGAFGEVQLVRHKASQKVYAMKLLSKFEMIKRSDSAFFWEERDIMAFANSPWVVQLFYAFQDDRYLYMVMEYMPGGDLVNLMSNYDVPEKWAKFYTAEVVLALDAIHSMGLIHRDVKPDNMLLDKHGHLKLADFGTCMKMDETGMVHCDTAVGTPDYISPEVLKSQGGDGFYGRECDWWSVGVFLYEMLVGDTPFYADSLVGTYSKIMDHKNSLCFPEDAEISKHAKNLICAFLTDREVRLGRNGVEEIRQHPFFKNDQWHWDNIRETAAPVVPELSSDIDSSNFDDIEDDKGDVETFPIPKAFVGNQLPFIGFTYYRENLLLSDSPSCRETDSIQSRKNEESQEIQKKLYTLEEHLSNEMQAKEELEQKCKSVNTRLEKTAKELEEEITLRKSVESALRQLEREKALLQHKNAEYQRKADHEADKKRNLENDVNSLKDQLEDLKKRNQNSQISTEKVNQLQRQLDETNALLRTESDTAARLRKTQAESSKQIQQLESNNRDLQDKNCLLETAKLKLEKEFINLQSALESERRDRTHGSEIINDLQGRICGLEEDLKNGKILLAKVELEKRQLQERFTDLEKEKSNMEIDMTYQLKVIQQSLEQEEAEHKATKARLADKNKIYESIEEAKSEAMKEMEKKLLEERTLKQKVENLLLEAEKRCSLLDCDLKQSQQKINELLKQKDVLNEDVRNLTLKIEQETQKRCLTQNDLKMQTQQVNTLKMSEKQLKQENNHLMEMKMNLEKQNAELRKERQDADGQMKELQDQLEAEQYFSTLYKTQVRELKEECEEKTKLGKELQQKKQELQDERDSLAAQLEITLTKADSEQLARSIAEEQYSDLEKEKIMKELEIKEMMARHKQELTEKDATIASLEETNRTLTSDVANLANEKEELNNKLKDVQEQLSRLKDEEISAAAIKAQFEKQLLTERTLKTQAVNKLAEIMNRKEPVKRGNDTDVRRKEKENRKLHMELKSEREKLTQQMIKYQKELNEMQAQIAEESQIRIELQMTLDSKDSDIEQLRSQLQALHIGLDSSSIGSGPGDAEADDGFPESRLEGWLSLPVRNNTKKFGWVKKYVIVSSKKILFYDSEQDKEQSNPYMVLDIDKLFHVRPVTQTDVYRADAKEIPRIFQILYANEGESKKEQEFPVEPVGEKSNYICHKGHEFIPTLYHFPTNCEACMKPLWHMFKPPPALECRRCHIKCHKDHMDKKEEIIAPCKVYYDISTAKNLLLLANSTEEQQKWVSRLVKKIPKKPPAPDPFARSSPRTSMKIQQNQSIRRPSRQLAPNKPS

[8] = molecular target: Ribosomal protein S6 kinase alpha-1 (Rattus norvegicus) (UniProt Q63531); test: Inhibition of N-terminal His6 and HA (YPYDV PDYA) tagged recombinant full-length (1 to end residues) rat Rsk1 expressed in baculovirus infected Sf21 cells assessed as residual activity at 0.1 uM relative to control
[9] = molecular target: Phosphorylase b kinase gamma catalytic chain, liver/testis isoform (Homo sapiens) (UniProt P15735); test: Inhibition of GST-tagged recombinant human PhKgamma2 (1 to 301 residues) expressed in E. coli assessed as residual activity at 1 uM relative to control
Phosphorylase b kinase gamma catalytic chain, liver/testis isoform (Homo sapiens), sequence (P15735 whole entry, the tested form may be a part, canonical isoform): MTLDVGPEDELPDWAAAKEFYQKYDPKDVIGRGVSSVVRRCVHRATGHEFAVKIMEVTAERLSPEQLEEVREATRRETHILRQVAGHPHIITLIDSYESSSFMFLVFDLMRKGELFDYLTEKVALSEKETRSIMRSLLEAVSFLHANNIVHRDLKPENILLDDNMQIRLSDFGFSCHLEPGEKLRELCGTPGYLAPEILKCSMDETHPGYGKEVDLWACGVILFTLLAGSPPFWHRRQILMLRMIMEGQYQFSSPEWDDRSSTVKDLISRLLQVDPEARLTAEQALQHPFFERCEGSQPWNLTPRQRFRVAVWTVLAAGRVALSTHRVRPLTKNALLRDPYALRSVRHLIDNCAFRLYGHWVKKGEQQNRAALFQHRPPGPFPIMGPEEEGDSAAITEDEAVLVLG

[10] = molecular target: Mitogen-activated protein kinase 11 (Homo sapiens) (UniProt Q15759); test: Inhibition of N-terminal GST fusion protein corresponding to full-length human SAPK2b expressed in E. coli assessed as residual activity at 1 uM relative to control
[11] = molecular target: BDNF/NT-3 growth factors receptor (Homo sapiens) (UniProt Q16620); test: Inhibition of N-terminal His6 tagged recombinant human TrkB (455 to end residues) expressed in baculovirus infected Sf21 cells assessed as residual activity at 1 uM relative to control
BDNF/NT-3 growth factors receptor (Homo sapiens), sequence (Q16620 32-822 limits assumed): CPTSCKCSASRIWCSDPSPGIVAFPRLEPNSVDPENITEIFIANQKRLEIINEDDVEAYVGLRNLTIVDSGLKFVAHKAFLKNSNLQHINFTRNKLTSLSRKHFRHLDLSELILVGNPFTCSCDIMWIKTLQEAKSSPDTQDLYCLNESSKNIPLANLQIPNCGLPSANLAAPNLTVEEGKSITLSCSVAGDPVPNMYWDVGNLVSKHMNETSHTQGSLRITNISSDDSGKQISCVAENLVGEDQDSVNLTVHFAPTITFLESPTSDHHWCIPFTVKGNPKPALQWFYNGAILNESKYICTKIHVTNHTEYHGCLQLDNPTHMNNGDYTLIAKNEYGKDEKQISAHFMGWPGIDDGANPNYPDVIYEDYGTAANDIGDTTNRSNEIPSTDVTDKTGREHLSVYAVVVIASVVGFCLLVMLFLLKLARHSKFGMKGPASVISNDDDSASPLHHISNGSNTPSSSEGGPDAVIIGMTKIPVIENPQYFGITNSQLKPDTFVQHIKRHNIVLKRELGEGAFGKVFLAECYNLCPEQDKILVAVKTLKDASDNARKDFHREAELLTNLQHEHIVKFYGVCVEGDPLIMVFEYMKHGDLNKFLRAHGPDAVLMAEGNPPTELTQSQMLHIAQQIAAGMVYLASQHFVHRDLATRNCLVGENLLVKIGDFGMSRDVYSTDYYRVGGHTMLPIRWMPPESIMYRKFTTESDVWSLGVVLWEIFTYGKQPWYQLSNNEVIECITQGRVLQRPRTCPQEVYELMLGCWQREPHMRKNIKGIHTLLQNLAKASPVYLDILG

CAL-51 = test: Antiproliferative activity against human CAL-51 cells assessed as inhibition of cell growth incubated for 72 hrs by cell-titer glo assay; format: functional, cell-based; conditions: CAL-51, 72 h
Outline: (§1)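 Cells seeded 10,000–30,000/cm² (adherent) or 100,000/mL (suspension) in medium with 10% fetal calf serum; after 24 h treated in duplicate with serial dilutions for 72 h. Viable cells read by CellTiter-Glo luminescence; IC50 from sigmoidal fit; at least two independent experiments.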

BT-474 = test: Antiproliferative activity against human BT-474 cells assessed as inhibition of cell growth incubated for 72 hrs by cell-titer glo assay; format: functional, cell-based; conditions: BT-474, 72 h; outline: as §1
COLO-741 = test: Antiproliferative activity against human COLO-741 cells assessed as inhibition of cell growth incubated for 72 hrs by cell-titer glo assay; format: functional, cell-based; conditions: COLO-741, 72 h; outline: as §1
NCI-H1993 = test: Antiproliferative activity against human NCI-H1993 cells assessed as inhibition of cell growth incubated for 72 hrs by cell-titer glo assay; format: functional, cell-based; conditions: NCI-H1993, 72 h
Outline: (§2)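 Cells from ATCC or ECACC, kept in supplier-recommended medium with 1% penicillin-streptomycin at 37°C, 5% CO₂. Seeded at 10,000–30,000/cm² (adherent) or 100,000/mL (nonadherent) in medium with 10% fetal calf serum. Dosed after 24 h in duplicate with serial dilutions. Viable cells read by CellTiter-Glo 72 h later. IC50 from sigmoidal fit. At least two independent experiments.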

IGROV-1 = test: Antiproliferative activity against human IGROV-1 cells assessed as inhibition of cell growth incubated for 72 hrs by cell-titer glo assay; format: functional, cell-based; conditions: IGROV-1, 72 h
Outline: (§3)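 Cells seeded at 10,000–30,000/cm² (adherent) or 100,000/mL (nonadherent) in medium with 10% fetal calf serum; after 24 h, treated in duplicate with serial dilutions for 72 h. Viable cell number read by CellTiter-Glo luminescence; IC50 from sigmoidal fit; at least two independent experiments.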

OVCAR-8 = test: Antiproliferative activity against human OVCAR-8 cells assessed as inhibition of cell growth incubated for 72 hrs by cell-titer glo assay; format: functional, cell-based; conditions: OVCAR-8, 72 h; outline: as §2
SK-OV-3 = test: Antiproliferative activity against human SK-OV-3 cells assessed as inhibition of cell growth incubated for 72 hrs by cell-titer glo assay; format: functional, cell-based; conditions: SK-OV-3, 72 h
M14 = test: Antiproliferative activity against human M14 cells assessed as inhibition of cell growth incubated for 72 hrs by cell-titer glo assay; format: functional, cell-based; conditions: M14, 72 h; outline: as §3
[12] = Antiproliferative activity against human MEC-1 cells assessed as inhibition of cell growth incubated for 72 hrs by cell-titer glo assay; format: functional, cell-based; conditions: MEC1, 72 h; outline: as §3
[13] = Antiproliferative activity against human GM14788 cells assessed as inhibition of cell growth incubated for 72 hrs by cell-titer glo assay; format: functional, cell-based; conditions: GM14788, 72 h; outline: as §3
[14] = Half-life in Beagle dog at 5 mg/kg, iv by LC-MS analysis; format: ADME, organism-based, Canis lupus familiaris; conditions: in vivo
[15] = Oral bioavailability in nu/nu mouse at 10 mg/kg by LC-MS analysis; format: ADME, organism-based; conditions: in vivo
A2780 = test: Induction of mitosis in human A2780 cells at 0.0001 to 100 uM incubated for upto 24 hrs followed by compound washout by cell titer glow assay; format: functional, cell-based; conditions: dose 0.0001-100 µM

Protein-tyrosine kinase 6, sequence (Q13882 whole entry): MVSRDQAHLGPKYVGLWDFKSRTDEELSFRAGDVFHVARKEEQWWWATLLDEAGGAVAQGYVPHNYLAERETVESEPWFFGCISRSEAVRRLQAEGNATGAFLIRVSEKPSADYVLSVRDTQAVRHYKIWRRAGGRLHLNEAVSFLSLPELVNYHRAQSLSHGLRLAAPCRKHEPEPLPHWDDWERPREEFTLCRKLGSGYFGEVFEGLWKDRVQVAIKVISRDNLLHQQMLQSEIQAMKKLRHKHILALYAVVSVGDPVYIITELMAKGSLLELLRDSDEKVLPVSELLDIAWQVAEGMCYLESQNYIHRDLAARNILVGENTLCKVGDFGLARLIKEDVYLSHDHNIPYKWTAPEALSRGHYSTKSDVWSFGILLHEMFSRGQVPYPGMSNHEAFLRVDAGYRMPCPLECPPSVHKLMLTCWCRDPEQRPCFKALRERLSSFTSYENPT
Serine/threonine-protein kinase Chk1, sequence (O14757 whole entry): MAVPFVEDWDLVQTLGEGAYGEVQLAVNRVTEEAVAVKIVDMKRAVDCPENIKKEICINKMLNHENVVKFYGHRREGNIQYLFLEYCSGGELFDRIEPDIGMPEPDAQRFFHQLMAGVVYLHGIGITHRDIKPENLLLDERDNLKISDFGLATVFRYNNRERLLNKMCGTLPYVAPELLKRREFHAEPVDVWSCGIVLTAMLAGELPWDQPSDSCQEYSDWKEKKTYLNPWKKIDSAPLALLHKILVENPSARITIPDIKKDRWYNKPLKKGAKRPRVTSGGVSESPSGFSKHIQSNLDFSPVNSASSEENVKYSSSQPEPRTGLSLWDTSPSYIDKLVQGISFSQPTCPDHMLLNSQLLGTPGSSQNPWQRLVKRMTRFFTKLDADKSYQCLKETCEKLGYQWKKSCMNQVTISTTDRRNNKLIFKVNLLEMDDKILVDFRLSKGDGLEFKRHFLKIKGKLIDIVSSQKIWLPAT

CN1CCN(c2ccc(OC(F)(F)F)c(Nc3ncc4c(n3)-c3c(c(C(N)=O)nn3CCO)CC4)c2)CC1 [ONVANSERTIB]
IC50 [1]: > 10000 nM | IC50 [2]: > 10000 nM | IC50 [3]: > 10000 nM | IC50 [4]: > 10000 nM | IC50 [5]: > 10000 nM | IC50 [6]: > 10000 nM | Activity [7]: 132% | Activity [8]: 113% | Activity [9]: 88% | Activity [10]: 146% | Activity [11]: 80% | IC50 (CAL-51): 19 nM | IC50 (BT-474): 156 nM | IC50 (COLO-741): 108 nM | IC50 (NCI-H1993): 287 nM | IC50 (IGROV-1): 54 nM | IC50 (OVCAR-8): 59 nM | IC50 (SK-OV-3): 191 nM | IC50 (M14): 67 nM | IC50 [12]: 112 nM | IC50 [13]: 82 nM | half-life [14]: 3.9 h | bioavailability [15]: 24% | Activity (A2780): Active

— ChEMBL document CHEMBL5678806, “NMS-P937, an orally available, specific small-molecule polo-like kinase 1 inhibitor with antitumor activity in solid and hematologic malignancies” (Mol Cancer Ther, 2012)
